# This is a sample that favours compounds with a hit; in the whole collection about 3.5% have one here.
# PAFAH2 FP inh = PAFAH2 (human) inhibition; Q99487; recombinant PAFAH2, FP-rhodamine activity probe, fluorescence polarization; inhibition, % at 3.39 µM; hit rate 0.99% among 340,000; AID 492956;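 active means inhibition above the mean over all tested compounds plus 3 SD, cut at about 30% in these data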;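 further: inhibitors block probe labeling of enzyme so polarization drops; 0% = enzyme with DMSO and 100% = wells lacking PAFAH2 protein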
# PREPL inh = inhibits the human prolyl oligopeptidase-like enzyme; Q4J6C6; recombinant PREPL, fluorescence polarization activity-based probe; inhibition, % at 5.96 µM; hit rate 0.68% among 320,000; AID 2751; in the data active means inhibition above about 43%;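 further: 0% = enzyme with DMSO and 100% = wells lacking enzyme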
# pPAFAH inh = pPAFAH (human) enzyme inhibition; inhibition, % at 3.39 µM; hit rate 1.5% among 330,000; Q13093; recombinant pPAFAH, FP-rhodamine probe fluorescence polarization;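 active means inhibition above the mean inhibition across the screen plus 3 SD, cut at about 25% in these data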;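 further: inhibitors block binding of the rhodamine activity-based probe so polarization drops; 0% = enzyme with DMSO and 100% = wells lacking pPAFAH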
# Apaf-1 inh = human Apaf-1 inhibition; O14727; reconstituted apoptosome caspase-3 activity, DEVD-Rh110 fluorescence; inhibition, % at 20 µM; hit rate 0.71% among 330,000; AID 489030; active means inhibition of at least 40% at 20 µM;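 further: plate controls were DMSO wells for no effect and DEVD-CHO caspase inhibitor wells for full effect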
#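 Material: reconstituted apoptosome with Apaf-1, cytochrome c, caspase-9, procaspase-3, dATP. Technique: Rh110 fluorescence intensity. Buffer or medium: pH 7.5 Hepes buffer with CHAPS, BSA, DTT. Times: 30 min plus 50 min, RT.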
# PAFAH1B3 FP inh = PAFAH1B3 (human) inhibition | inhibition, % at 3.39 µM | recombinant PAFAH1B3, FP-rhodamine probe, fluorescence polarization | Q15102 | hit rate 0.28% among 340,000 | AID 492972;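 active means inhibition above the screen-wide average of all tested compounds plus 3 SD, cut at about 25% in these data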;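 further: 0% = enzyme with DMSO only and 100% = wells lacking PAFAH1B3 protein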
# PAFAH1B2 inh = blocks human PAF acetylhydrolase 1b catalytic subunit 2; P68402; recombinant PAFAH1B2, FP-rhodamine activity probe, fluorescence polarization; inhibition, % at 3.39 µM; hit rate 1.2% among 340,000; AID 492953;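 active means inhibition above the mean of all tested compounds plus 3 SD, cut at about 24% in these data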;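 further: 0% = enzyme with DMSO and 100% = wells lacking PAFAH1B2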
# An asterisk follows results filed as active; nt = no result shown.
SMILES,PAFAH2 FP inh,PREPL inh,pPAFAH inh,Apaf-1 inh,PAFAH1B3 FP inh,PAFAH1B2 inh
O=C(Cn1cnc2cc([N+](=O)[O-])ccc2c1=O)Nc1ccc2c(c1)OCO2,10.8,37.8,2.2,6.9,0.7,2.2
CCCCCN(C(=O)CSc1n[nH]c(-c2ccc(C)cc2)n1)c1c(N)n(CCCC)c(=O)[nH]c1=O,-1.9,-6.6,-2.6,-1.3,4.2,29.2*
CC(C)CC(=O)O/N=C1\C(=O)N(Cc2ccc(Cl)cc2)c2ccc([N+](=O)[O-])cc21,nt,9.4,35.4*,17.6,nt,nt
Cc1nn(-c2ccccc2)c(C)c1C(=O)NNC(=O)C(F)(F)F,-0.2,5.0,-3.3,0.9,8.6,-2.0
O=C(Cn1cnc2ccccc21)Nc1ccc(F)c(F)c1,0.0,-14.5,3.5,5.3,-4.9,0.2
COc1cc(/C=C2/S/C(=N/S(=O)(=O)c3ccccc3)NC2=O)c([N+](=O)[O-])cc1OC,19.7,8.7,15.8,14.0,3.4,17.0
CC(=O)O/N=C1\C(=O)N(Cc2ccc(C)cc2)c2ccccc21,-13.8,nt,nt,8.1,-10.9,-2.0
CCNc1nc(N)nc(Oc2ccc(OCCOc3ccc(Cl)cc3Cl)nn2)n1,6.4,20.7,0.6,6.3,8.6,7.5
COc1ccc(C(=O)O)cc1S(=O)(=O)Nc1ccc(C)cc1,-6.6,2.5,3.7,-6.4,0.9,13.3
O=c1cc(SCc2ccc(Cl)cc2Cl)nc[nH]1,3.2,nt,nt,nt,5.6,24.8*
CCOc1ccc(/C=C2\SC(=S)N(CCCC(=O)NCCCN3CCOCC3)C2=O)cc1,1.5,36.3,12.2,42.3*,-0.4,-0.8
O=C1OC(c2ccccc2)=N/C1=C/c1cccc(OC(=O)c2cccs2)c1,-4.6,21.9,-0.1,16.3,1.7,66.3*
CCC1=Nc2cc(C(=O)NCc3cccnc3)ccc2Sc2ccc(C)cc21,3.6,-13.8,1.2,-3.3,3.8,0.9
CN(C)C(=O)COC(=O)c1ccccc1Nc1ccc(SC(F)F)cc1,5.6,6.6,25.8*,15.2,9.5,4.1
COc1ccccc1NC(=O)C1CCN(S(=O)(=O)c2cccs2)CC1,6.6,10.2,3.9,2.6,3.1,-1.8
S=c1[nH]nc(-c2ccccc2)n1/N=C/C=C/c1ccco1,11.0,10.9,31.1*,14.1,14.8,0.6
CCOC(=O)c1c(C)[nH]c(C)c1C(=O)COC(=O)COc1ccc(Cl)c(C)c1,-0.8,nt,nt,18.7,11.1,3.6
CC(=O)OC[C@]12CC[C@H]3[C@@](C)(CC[C@H]4C(C)(C)CCC[C@]34C)[C@@H]1C[C@H](C1=CC(=O)O[C@H]1OC(C)=O)O2,nt,9.8,50.0*,22.3,nt,nt
CCOC(=O)c1c(NC(=O)CSc2nnc(CNC(=O)c3ccco3)n2C)sc2c1CCC2,-1.2,11.7,6.9,7.5,1.2,-3.7
O=C(O)c1ccc(NS(=O)(=O)c2cccc(S(=O)(=O)c3ccc(Cl)c(Cl)c3)c2)cc1,73.0*,8.5,10.7,10.4,-1.6,9.2
Cc1ccc(S(=O)(=O)N2CCCCC2)cc1C(=O)N(C)CCOc1ccccc1,-0.6,11.6,2.7,29.7,0.3,1.6
CCc1cccc(CC)c1NC(=O)c1ccccc1CCc1ccccc1,-8.4,-2.8,3.7,-9.9,13.5,-3.7
COc1ccc(-n2nc3c(c2NC(=O)c2ccc(S(=O)(=O)N4CCOCC4)cc2)CS(=O)C3)cc1 (centres undefined),-1.8,-2.7,-0.1,-12.5,-0.9,1.6
O=C1NC(=O)/C(=C/c2ccccc2Oc2ccc(Cl)cc2)S1,0.4,21.4,13.5,26.3,-0.1,28.4*
Cc1cc(=O)c2c(o1)C(=O)c1occc1C2=O,38.1*,nt,nt,nt,47.2*,26.1*
SMILES,PAFAH2 FP inh,PREPL inh,pPAFAH inh,Apaf-1 inh,PAFAH1B3 FP inh,PAFAH1B2 inh
COc1ccc(NC(=O)c2cc3ccccc3cc2O)cc1,7.7,20.9,32.0*,38.0,10.6,2.5
Cc1ccc2nc(Cl)c(-c3ccccc3)cc2c1,nt,-7.5,30.9*,12.6,nt,nt
COc1ccc(C(=O)NCc2ccccc2)cc1S(=O)(=O)N1CCCc2ccccc21,-1.6,-7.5,2.1,-4.5,-6.5,6.2
COc1ccc(OC)c(NC(=O)COC(=O)c2c(C)noc2C)c1,4.2,5.9,-0.3,-1.1,-4.3,-0.6
Nc1nonc1-n1nnc(C(=O)N/N=C/c2cccc(Cl)c2Cl)c1CN1CCCC1,-13.7,10.6,-0.5,12.9,-7.8,-1.6
COc1ccccc1C(=O)Nc1ccc(C(=O)N2CCCCC2)cc1,-5.6,-18.4,-7.5,-4.2,-1.6,1.2
S=c1[nH]cnc2sc(-c3ccccc3)cc12,1.4,-16.8,2.1,2.0,-5.7,45.9*
CCc1ccc(S(=O)(=O)/N=C2\C=CC(=O)c3ccccc32)cc1,nt,28.0,40.1*,54.7*,nt,nt
COCC(C)N=C1NN=C(c2cc(C)n(Cc3ccccc3Cl)c2C)CS1 (centres undefined),5.8,-5.7,26.4*,-0.6,10.0,6.9
O=C(Nc1ccc(Cl)cc1)[C@@H]1[C@@H]2C(=O)N(c3ccc4ccccc4c3)C(=O)[C@@H]2[C@H]2C=CC=NN21,32.8*,-26.3,29.4*,6.3,4.2,4.5
COC(=O)C1=C(C)N(Cc2ccccc2)C(=S)N[C@H]1c1cccc(F)c1,-5.0,-7.2,2.4,6.6,7.3,2.5
Cc1ccc(-c2nn3c(C)nnc3c3ccccc23)cc1S(=O)(=O)NCCO,3.9,23.4,-2.1,20.5,4.3,2.5
CC1CCN(CC(=O)Nc2ccc(S(=O)(=O)N3CCC(C)CC3)cc2)CC1,-4.3,2.6,-0.9,-6.6,8.1,28.6*
CCOC(=O)N1CCc2c(sc(NC(C)=O)c2C(N)=O)C1,-1.4,7.2,-5.8,5.2,3.9,2.7
Cc1ccc(NC(=O)c2cc3ccccc3cc2O)cc1,3.0,15.6,11.6,11.7,4.9,4.7
CCN(CC)S(=O)(=O)c1cccc(N=Nc2sc(N)nc2C)c1,12.9,11.4,25.6*,8.2,3.5,-2.3
CC(C)Oc1ccc(C2CC(=O)N(c3cccc(Br)c3)C2=O)cc1 (centres undefined),nt,-6.2,0.3,-10.9,nt,nt
CN(Cc1ccccc1)C(=O)COc1cc(=O)n(C)c2ccccc12,-9.2,-4.7,31.8*,5.5,-8.6,8.8
O=S(=O)(Nc1ccc2cn[nH]c2c1)c1ccc(Cl)cc1,17.1,-1.2,1.4,6.2,11.5,31.5*
O=C(CCCN1C(=O)/C(=C/c2cccs2)SC1=S)Nc1ccccc1O,-2.3,-5.2,-4.9,10.2,3.3,1.4
O=C(NCc1ccc(Cl)cc1)C(=O)NCC1OCCN1S(=O)(=O)c1cc(F)ccc1F (centres undefined),3.4,-5.4,11.3,6.4,-0.4,30.0*
